In brackets after ≈: the same amount, converted by molar mass.
Assays:
[1] = Concentration required for 50% inhibition of growth by the compound in normal peripheral blood lymphocytes; type: functional, cell-based, Homo sapiens
Procedure, shortened: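 Human lymphocytes isolated from whole blood on Ficoll Paque, stimulated with PHA (1 μL/mL) for 72 h and plated at 1 × 10^5/mL. Compounds added over 100 to 0.1 μg/mL. Survival measured after 24 h by MTT colorimetric assay, with formazan dissolved in acidic 2-propanol and absorbance read at 540 nm.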

T-24 = assay: Concentration required for 50% inhibition of growth by the compound in transitional bladder carcinoma T24 cells; type: functional, cell-based, Homo sapiens
Procedure, shortened: (§1)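 Cells kept in RPMI 1640 with 10% fetal calf serum at 37 °C, 5% CO2, then plated at 1 × 10^4 per 100 μL and left overnight. Exposure to varying concentrations for 1 h, followed by 48 h incubation. MTT (5 mg/mL stock) added for 4 h at 37 °C and formazan dissolved in 0.08 M HCl/2-propanol. Absorbance read at 540 nm against 690 nm reference. Three experiments, eight assays per point.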

MRC5CV1 = assay: Concentration required for 50% inhibition of growth by the compound in SV-40 transformed fibroblasts (MRC5CV1); type: functional, cell-based; settings: Homo sapiens; procedure, shortened: as §1
[2] = Homo sapiens, T-24, read-out: IC50

Row | Compound | IC50 [1] [µg/mL] | IC50 (T-24; [2]) [µg/mL] | IC50 (MRC5CV1) [µg/mL] | IC50 (T-24; t-24) [µg/mL]
1 | CC(C)[C@@H]1NC(=O)[C@H]2N=C(O[C@@H]2C)[C@@H]2CCCN2C(=O)[C@H](Cc2ccccc2)NC(=O)[C@@H]2CSC(=N2)[C@H](Cc2ccccc2)NC(=O)[C@@H]2CSC1=N2 | 0.08 (≈ 0.108 µM) | 0.06 (≈ 0.0806 µM) | 0.04 (≈ 0.0538 µM) | –
2 | CC(C)C1NC(=O)C2N=C(OC2C)C2CCCN2C(=O)C(Cc2ccccc2)NC(=O)c2csc(n2)C(Cc2ccccc2)NC(=O)C2CSC1=N2 (stereo in doubt; form 1) | 8 (≈ 10.8 µM) | – | 1 (≈ 1.35 µM) | 6 (≈ 8.09 µM)
3 | CC(C)C1NC(=O)C2N=C(OC2C)C2CCCN2C(=O)C(Cc2ccccc2)NC(=O)c2csc(n2)C(Cc2ccccc2)NC(=O)c2csc1n2 (stereo not given) | 20 (≈ 27 µM) | 10 (≈ 13.5 µM) | 15 (≈ 20.3 µM) | –
4 | CC(C)C1NC(=O)C2N=C(OC2C)C2CCCN2C(=O)C(Cc2ccccc2)NC(=O)c2csc(n2)C(Cc2ccccc2)NC(=O)C2CSC1=N2 (stereo in doubt; form 2) | – | – | – | 0.8 (≈ 1.08 µM)
